Data taken from PubChem BioAssay AID602172 (The Scripps Research Institute Molecular Screening Center, 2012).
Calls of active or inactive are those of the source.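 How the source made its calls: active means DNA binding activation reaching at least 20% of the dioxin reference response; inactive means the rest.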

Target: Aryl hydrocarbon receptor (Cavia porcellus)
Experiment: enhancers of AHR:DRE complex formation, late-stage follow-up, mechanism study for AHR activator project, cell lysate, guinea pig liver cytosol, radiometric EMSA (AID 602172)
Conditions: radiometric gel
How it was run: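 Measured by – native 4% PAGE gel shift, phosphorimager quantification · Assay system – male Hartley guinea pig liver cytosol containing AHR · Quantity – 8 mg/mL cytosolic protein · Timing – compound exposure of cytosol 2.5 h, room temperature · Measure – AHR:DRE complex amount as percent of 20 nM TCDD · Controls – TCDD 20 nM reference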

EC50 [nM] | SMILES
1000 | Cc1nc(N)nc(Nc2ccc(Cl)cc2)c1Br
500 | Cc1ccc(-c2cc(-c3cccs3)[nH]n2)c(O)c1

Same assay, conditions: radiometric gel, at 10 µM, active compounds read high

DNA binding activation (% of TCDD) | SMILES
5.3% (inactive) | CC(=O)c1ccc(NC(=O)c2cc(Cl)nc3ccccc23)cc1
59.4% | O=C1c2ccccc2-c2nc3ccccc3nc21
17% (inactive) | COc1cc2c(cc1NC(=O)Nc1ccc(C)cc1)oc1ccccc12
4.4% (inactive) | Cc1c(-c2ccn[nH]2)cc(NC(=O)c2ccc(Cl)cc2)c(=O)n1N
17.6% (inactive) | Cc1ccc(Nc2ncccc2C(N)=O)cc1
3.7% (inactive) | Cc1nnc(N2C(=O)c3cccc4c([N+](=O)[O-])ccc(c34)C2=O)s1
20.2% | COc1ccc(Cl)cc1C(=O)Nc1ccc(N(C)C(C)=O)cc1
40.4% | Cc1ccccc1-c1nc(-c2cccnc2)no1
15% (inactive) | COc1ccccc1NC(=O)c1ccc2c(c1)nnn2C
12.1% (inactive) | CCCC(=O)Nc1nn(C)c2nc3cc(C)ccc3cc12
15.3% (inactive) | CCOC(=O)Cc1cc(-c2ccc(O)cc2)nc2ccc3ccccc3c12
8.6% (inactive) | Cc1cc(Nc2ccc(Br)cc2)n2nc(C)nc2n1
46.8% | CCOc1ccc(NC(=O)c2cc3ccccc3cc2OC)cc1
67.8% | COc1cc2ccccc2cc1C(=O)Nc1ccc(C)cc1
8.2% (inactive) | CCOc1ccc(-c2cc(C)n3nc(C(N)=O)cc3n2)cc1

The next lines start with the compound.

SMILES | DNA binding activation (% of TCDD)
CCOc1ccccc1NC(=O)c1ccc2nccnc2c1 | 20% (inactive)
Cn1c(N)c(C(=O)Nc2ccccc2F)sc1=S | 37%
O=C(Nc1cccc(Cl)c1)c1cccnn1 | 21.6%
CCC(=O)Nc1cc(OC)c(NC(=O)c2ccccc2)cc1OC | 7% (inactive)
CN1CCN(CCCNC(=O)c2cc3c(-c4ccc(Cl)cc4)nn(C)c3s2)CC1 | 5.4% (inactive)
COC(=O)c1ccccc1NC(=O)Cn1ccnc1 | 5.2% (inactive)
Cn1c(C(=O)N2CCC(C(N)=O)CC2)cc2cc(Cl)ccc21 | 27.8%
COc1ccccc1C(=O)Nc1ccc(N2CCCCC2)cc1 | 42%
O=C(Nc1ccon1)c1cnc2sccn2c1=O | 21%
COc1ccccc1NC(=O)c1ccc(C(=O)Nc2ccccc2OC)nc1 | 6.4% (inactive)
O=C(CN1CCOCC1)Nc1nc2ccc([N+](=O)[O-])cc2s1 | 3.2% (inactive)
COc1ccc(NC(=O)c2cccc3c(Br)cccc23)cc1 | 18% (inactive)
COc1ccc(C(=O)Nc2cc(OC)c(NC(=O)c3ccco3)cc2OC)cc1 | 10% (inactive)
Cc1csc(SCC(=O)Nc2ccc(Cl)cn2)n1 | 7.8% (inactive)
COc1ccccc1NC(=O)Nc1cccnc1 | 10% (inactive)
CN(C)c1nc(N)nc(-c2nc3ccccc3s2)n1 | 58.6%
